Results reported in the M2OR odorant receptor database.
Positions count from the first letter of the chain named.

Assays:
Settings in all cases: stereoisomer not certain
O2T11 = test system: T1, O2T11
T1 sequence (whole entry): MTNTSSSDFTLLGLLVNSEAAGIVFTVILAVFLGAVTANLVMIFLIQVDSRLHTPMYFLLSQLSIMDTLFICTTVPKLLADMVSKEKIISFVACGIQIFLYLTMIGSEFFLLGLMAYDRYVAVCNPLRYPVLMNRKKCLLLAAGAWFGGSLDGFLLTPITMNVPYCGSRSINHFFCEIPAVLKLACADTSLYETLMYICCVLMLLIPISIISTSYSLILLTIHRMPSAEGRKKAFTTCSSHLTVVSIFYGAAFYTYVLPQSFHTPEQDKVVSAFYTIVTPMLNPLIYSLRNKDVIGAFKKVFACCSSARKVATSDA
How it was run: (§1)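 Whether a receptor–molecule pair is responsive (active) rests on the original authors' judgment that its measured signal was statistically different from baseline. Pairs without that judgment are non-responsive (inactive). Sources used varied assay methods, commonly transient luciferase assays in mammalian cell lines.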

O2T27 L36V V134D = test system: T2, O2T27 L36V V134D
T2 sequence (whole entry): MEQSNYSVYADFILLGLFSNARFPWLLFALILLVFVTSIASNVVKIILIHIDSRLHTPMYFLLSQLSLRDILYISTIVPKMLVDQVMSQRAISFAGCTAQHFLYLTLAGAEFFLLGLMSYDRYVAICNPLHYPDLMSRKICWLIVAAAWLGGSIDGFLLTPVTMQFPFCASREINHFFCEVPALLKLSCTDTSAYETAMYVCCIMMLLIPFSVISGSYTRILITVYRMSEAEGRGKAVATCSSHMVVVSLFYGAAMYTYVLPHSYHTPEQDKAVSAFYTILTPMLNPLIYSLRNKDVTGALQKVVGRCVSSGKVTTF
How it was run: as §1

O2T29 Q24R = test system: T3, O2T29 Q24R
T3 sequence (whole entry): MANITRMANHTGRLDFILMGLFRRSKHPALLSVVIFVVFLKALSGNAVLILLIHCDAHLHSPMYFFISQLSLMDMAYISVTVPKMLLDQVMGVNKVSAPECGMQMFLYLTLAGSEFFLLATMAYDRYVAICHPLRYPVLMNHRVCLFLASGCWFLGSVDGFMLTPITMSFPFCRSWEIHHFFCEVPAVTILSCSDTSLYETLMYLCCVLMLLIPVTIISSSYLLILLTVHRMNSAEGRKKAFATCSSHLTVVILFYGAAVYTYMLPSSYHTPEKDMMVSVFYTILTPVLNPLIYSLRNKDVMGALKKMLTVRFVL
How it was run: as §1

O2T33 A169V = test system: T4, O2T33 A169V
T4 sequence (whole entry): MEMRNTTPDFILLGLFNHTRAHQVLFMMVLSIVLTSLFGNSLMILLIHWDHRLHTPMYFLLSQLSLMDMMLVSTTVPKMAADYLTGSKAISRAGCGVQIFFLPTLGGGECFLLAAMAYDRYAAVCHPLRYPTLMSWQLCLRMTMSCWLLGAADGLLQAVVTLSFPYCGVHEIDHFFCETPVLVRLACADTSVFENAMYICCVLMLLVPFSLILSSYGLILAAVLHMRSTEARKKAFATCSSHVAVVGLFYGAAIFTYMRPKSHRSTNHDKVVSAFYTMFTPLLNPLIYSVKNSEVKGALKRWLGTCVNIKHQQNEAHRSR
How it was run: as §1

O2T33 G297E I309L = test system: T5, O2T33 G297E I309L
T5 sequence (whole entry): T4 sequence (whole entry) with V169A, G297E, I309L
How it was run: as §1

O2T34 Q6P R267P = test system: T6, O2T34 Q6P R267P
T6 sequence (whole entry): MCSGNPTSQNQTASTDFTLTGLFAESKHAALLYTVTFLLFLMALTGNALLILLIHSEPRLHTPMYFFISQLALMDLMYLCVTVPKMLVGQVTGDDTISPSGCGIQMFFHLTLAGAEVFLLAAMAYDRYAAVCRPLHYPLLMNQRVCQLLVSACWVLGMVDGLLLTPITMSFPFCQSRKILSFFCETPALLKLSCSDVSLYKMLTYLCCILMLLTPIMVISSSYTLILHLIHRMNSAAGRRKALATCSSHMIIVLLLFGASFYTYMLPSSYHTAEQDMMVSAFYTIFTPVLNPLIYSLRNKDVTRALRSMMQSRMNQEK
How it was run: as §1

O2T34 R267P = test system: T7, O2T34 R267P
T7 sequence (whole entry): T6 sequence (whole entry) with P6Q
How it was run: as §1

O4A47 = test system: T8, O4A47
T8 sequence (whole entry): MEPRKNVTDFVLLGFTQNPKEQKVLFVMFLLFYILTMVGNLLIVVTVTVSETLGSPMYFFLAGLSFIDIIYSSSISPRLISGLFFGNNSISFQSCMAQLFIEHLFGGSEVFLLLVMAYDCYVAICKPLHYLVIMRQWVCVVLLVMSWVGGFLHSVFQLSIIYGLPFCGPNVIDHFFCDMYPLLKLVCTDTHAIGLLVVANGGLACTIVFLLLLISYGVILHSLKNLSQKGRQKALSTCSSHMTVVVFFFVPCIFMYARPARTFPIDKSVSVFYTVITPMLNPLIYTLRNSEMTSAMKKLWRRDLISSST
How it was run: as §1

O4C46 S240F C252Y K288R = test system: O4C46 S240F C252Y K288R
How it was run: as §1

O4F17 [1] = test system: T9, O4F17
T9 sequence (whole entry): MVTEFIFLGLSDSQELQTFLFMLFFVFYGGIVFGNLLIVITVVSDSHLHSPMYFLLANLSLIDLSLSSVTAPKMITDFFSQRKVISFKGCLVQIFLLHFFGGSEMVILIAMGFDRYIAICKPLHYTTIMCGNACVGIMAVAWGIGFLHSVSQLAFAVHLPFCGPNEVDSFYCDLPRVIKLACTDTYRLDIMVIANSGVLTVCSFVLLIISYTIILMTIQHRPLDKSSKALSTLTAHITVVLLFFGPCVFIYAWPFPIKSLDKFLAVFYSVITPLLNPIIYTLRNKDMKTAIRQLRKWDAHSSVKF
How it was run: as §1

O4F17 [2] = test system: T10, O4F17; remark: listed apart in the source
T10 sequence (whole entry): T9 sequence (whole entry) with E15G, Q293R
How it was run: as §1

O4F21 F44L = test system: T11, O4F21 F44L
T11 sequence (whole entry): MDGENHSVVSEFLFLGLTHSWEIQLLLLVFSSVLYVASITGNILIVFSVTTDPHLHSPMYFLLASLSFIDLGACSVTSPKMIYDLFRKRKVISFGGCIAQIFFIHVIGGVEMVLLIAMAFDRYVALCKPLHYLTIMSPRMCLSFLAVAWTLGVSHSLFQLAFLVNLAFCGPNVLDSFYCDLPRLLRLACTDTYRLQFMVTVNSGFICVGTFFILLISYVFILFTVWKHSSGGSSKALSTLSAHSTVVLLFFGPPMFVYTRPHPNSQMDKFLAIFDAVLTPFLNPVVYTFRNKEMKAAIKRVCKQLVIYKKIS
How it was run: as §1

O51A7 E8D = test system: T12, O51A7 E8D
T12 sequence (whole entry): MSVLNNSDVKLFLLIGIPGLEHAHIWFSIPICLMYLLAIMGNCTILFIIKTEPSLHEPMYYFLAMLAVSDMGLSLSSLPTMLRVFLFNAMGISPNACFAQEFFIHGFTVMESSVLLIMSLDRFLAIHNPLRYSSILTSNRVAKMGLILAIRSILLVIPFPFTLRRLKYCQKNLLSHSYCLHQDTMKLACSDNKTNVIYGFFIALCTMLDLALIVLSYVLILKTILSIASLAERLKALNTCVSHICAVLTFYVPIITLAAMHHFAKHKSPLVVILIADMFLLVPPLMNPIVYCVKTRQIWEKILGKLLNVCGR
How it was run: as §1

O51B2 C120R C209S P283S = test system: T13, O51B2 C120R C209S P283S
T13 sequence (whole entry): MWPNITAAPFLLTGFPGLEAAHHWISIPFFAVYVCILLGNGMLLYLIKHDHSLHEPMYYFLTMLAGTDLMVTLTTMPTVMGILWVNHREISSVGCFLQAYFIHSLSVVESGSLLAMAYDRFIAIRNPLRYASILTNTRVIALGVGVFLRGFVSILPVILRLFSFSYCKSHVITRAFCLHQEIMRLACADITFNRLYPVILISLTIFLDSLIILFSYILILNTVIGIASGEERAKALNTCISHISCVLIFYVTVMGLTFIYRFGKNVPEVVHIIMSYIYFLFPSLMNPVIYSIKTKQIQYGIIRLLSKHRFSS
How it was run: as §1

O51B4 M147T = test system: T14, O51B4 M147T
T14 sequence (whole entry): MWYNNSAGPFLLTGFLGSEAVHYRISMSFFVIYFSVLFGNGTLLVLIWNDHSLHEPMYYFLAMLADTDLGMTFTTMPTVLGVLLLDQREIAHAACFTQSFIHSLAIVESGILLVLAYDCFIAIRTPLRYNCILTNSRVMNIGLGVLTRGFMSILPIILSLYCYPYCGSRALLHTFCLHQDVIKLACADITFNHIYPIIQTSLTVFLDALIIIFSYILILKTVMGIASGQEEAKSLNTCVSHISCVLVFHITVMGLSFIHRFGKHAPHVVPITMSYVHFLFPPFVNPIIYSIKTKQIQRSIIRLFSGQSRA
How it was run: as §1

O51B4 = test system: T15, O51B4
T15 sequence (whole entry): T14 sequence (whole entry) with V36I
How it was run: as §1

O51B5 G5S I102T P160L = test system: T16, O51B5 G5S I102T P160L
T16 sequence (whole entry): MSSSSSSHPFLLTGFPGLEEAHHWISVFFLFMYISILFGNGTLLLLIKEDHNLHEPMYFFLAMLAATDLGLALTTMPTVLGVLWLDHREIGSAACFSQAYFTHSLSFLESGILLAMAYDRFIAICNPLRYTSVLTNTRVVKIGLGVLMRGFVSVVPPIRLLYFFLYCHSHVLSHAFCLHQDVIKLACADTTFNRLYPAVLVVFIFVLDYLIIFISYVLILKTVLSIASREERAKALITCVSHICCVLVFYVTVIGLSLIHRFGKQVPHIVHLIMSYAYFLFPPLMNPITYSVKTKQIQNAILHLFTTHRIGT
How it was run: as §1

O51D1 I89V = test system: T17, O51D1 I89V
T17 sequence (whole entry): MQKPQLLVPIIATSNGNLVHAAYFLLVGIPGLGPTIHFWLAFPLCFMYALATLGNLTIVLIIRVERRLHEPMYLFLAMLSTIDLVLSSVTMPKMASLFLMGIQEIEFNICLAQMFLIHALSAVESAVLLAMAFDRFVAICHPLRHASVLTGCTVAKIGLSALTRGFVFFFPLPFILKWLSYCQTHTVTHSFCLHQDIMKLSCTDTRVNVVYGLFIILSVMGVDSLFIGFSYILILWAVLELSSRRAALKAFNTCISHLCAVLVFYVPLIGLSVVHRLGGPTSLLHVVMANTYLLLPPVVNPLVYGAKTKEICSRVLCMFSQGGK
How it was run: as §1

O4F15 A272T = test system: T18, O4F15 A272T
T18 sequence (whole entry): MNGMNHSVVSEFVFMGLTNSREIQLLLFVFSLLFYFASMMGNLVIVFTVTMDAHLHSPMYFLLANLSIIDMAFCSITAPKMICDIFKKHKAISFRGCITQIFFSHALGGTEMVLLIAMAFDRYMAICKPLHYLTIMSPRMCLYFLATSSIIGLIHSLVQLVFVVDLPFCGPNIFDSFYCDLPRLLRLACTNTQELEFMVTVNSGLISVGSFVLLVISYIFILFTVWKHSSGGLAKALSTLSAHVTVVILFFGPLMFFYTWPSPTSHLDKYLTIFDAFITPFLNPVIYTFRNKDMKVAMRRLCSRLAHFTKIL
How it was run: as §1

O4F15 S149F = test system: T19, O4F15 S149F
T19 sequence (whole entry): T18 sequence (whole entry) with S149F, T272A
How it was run: as §1

Measured: odorant receptor agonist call;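 note: active if original authors judged signal statistically different from baseline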

CCCCCCC=CCCC=O
not listed: O4F15 A272T | O4F15 S149F
inactive: all other assays above

CCC1OC(=O)C(O)=C1C (stereo not drawn)
inactive: all assays above

CCC1OC(C)=C(O)C1=O (stereo not drawn)
inactive: all assays above

CC1=NC(C)C(C)S1 (stereo not drawn)
inactive: all assays above
